Published values gathered from unrelated publications.
Each line is one published result; the experiments were not run side by side.
Target: Dual specificity protein kinase CLK2 (CLK2, Homo sapiens, UniProt P49760)
Method: competition with immobilised ligand

Structure (SMILES) | effect on | tested at | remaining binding
O=C(c1ccc(Nc2nccc(-c3cc4ccccc4s3)n2)cc1)N1CCC(N2CCCC2)CC1 | binding | 1 µM | 39%
C[C@@]1(Cc2ccc(C#N)cc2)C(=O)N(c2cc(Cl)cc(Cl)c2)c2ncc(C(=O)NC3(c4nc(C5CCC5)no4)CC3)n21 | cell-free assay | 1 µM | 100%
C=CC(=O)N1CCC(C(=O)NCC(=O)N2CCN(c3nc(-c4cnc(N)nc4C(F)F)nc(N4CCOCC4)n3)CC2)CC1 | binding | 1 µM | 91%
CNC(=O)[C@@H]1CC[C@@H](n2c(-c3ccc4cnccc4c3)nc3ccc(C(=O)NCc4cccc(C(N)=O)c4)cc32)C1 | binding | 1 µM | 100%
Nc1ncc2c(n1)-c1c([nH]c3ccc(C#CC4CC4)cc13)CCCC2 | binding | 1 µM | 96%
Nc1c(C(=O)NCc2ccc(C(=O)NCCCC3CCCCC3)cc2)cnn1-c1ccccc1 | cell-free assay | 0.1 µM | 100%
Cc1cnc(Nc2ccc(C(=O)N3CCC(N4CCCC4)CC3)cc2)nc1-c1cc2ccccc2s1 | binding | 1 µM | 8.8%
COc1ccc2c(c1)O[C@H](c1ccc(OC)c(OC)c1)C[C@@H]2NC(=O)C1(c2ccc3c(c2)OC(F)(F)O3)CC1 | cell-free assay | 1 µM | 95%
O=C(NCC1CCOCC1)c1n[nH]cc1NC(=O)c1c(F)cccc1F | binding | 1 µM | 34%
CCN1CCN(Cc2ccc(C(=O)Nc3ccc(C)c(Oc4ccc5c(c4)CC(=O)N5)c3)cc2C(F)(F)F)CC1 | binding | 1 µM | 100%
O=C(NCCCN1CCOCC1)c1ccc(Nc2nccc(-c3cc4ccccc4s3)n2)cc1 | binding | 1 µM | 28%
Cc1nc(Cc2cccc(C(F)(F)F)c2)sc1-c1ccc(C(N)=O)nc1 | cell-free assay | 1 µM | 100%
C[C@@H](c1ccc(-n2cnc3c(N)ncnc32)cc1)N1CCc2nn(C)c(Cc3ccccc3)c2C1=O | binding | 0.1 µM | 79%
